From ChEMBL document CHEMBL1781998, “Synthesis and biological evaluation of boron peptide analogues of Belactosin C as proteasome inhibitors” (Bioorg Med Chem Lett, 2009)
Where a SMILES comes first, the peptide text is derived from it. The star is where a group is joined. Cbz = O=C(OCc1ccccc1)*

Legend:
[1] = Inhibition of chymotrypsin-like activity of human erythrocyte 20S proteasome using Suc-LLVY-AMC substrate incubated at 37 degC for 1 hr by fluorometric assay
How it was run: (§1)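 Compound combined with 75 µM fluorogenic substrate in 20 mM Tris pH 8.0, 0.5 mM EDTA, 0.035% SDS. Reaction started with 50 ng of purified human erythrocyte 20S proteasome and run 1 h at 37 °C. Stopped with 20 mM Tris pH 8.9, 0.5% SDS; released AMC read at 365 nm excitation / 460 nm emission.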

[2] = Inhibition of caspase-like activity of human erythrocyte 20S proteasome using Z-LLE-AMC substrate incubated at 37 degC for 1 hr by fluorometric assay; how it was run: as §1
[3] = Inhibition of trypsin-like activity of human erythrocyte 20S proteasome using Boc-LLR-AMC substrate incubated at 37 degC for 1 hr by fluorometric assay; conditions: in the assay text read “Boc-LRR-AMC” for “Boc-LLR-AMC”; how it was run: as §1
HeLa [4] = experiment: Growth inhibition of human HeLa cells after 72 hrs by MTT assay; format: functional, cell-based
How it was run: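 HeLa cells incubated for 72 h with a range of compound concentrations; viability read by MTT assay and used to derive IC50.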

HeLa [5] = experiment: Cell cycle arrest in human HeLa cells assessed as accumulation at G1 phase at 1 uM after 24 hrs by flow cytometry (reference value: 56.4 +/- 0.39%); format: functional
HeLa [6] = experiment: Cell cycle arrest in human HeLa cells assessed as accumulation at S phase at 1 uM after 24 hrs by flow cytometry (reference value: 30 +/- 0.46%); format: functional
HeLa [7] = experiment: Cell cycle arrest in human HeLa cells assessed as accumulation at G2/M phase at 1 uM after 24 hrs by flow cytometry (reference value: 13.7 +/- 0.87%); format: functional
HeLa [8] = experiment: Cell cycle arrest in human HeLa cells assessed as accumulation at G1 phase at 10 uM after 24 hrs by flow cytometry (reference value: 56.4 +/- 0.39%); format: functional
HeLa [9] = experiment: Cell cycle arrest in human HeLa cells assessed as accumulation at S phase at 10 uM after 24 hrs by flow cytometry (reference value: 30 +/- 0.46%); format: functional
HeLa [10] = experiment: Cell cycle arrest in human HeLa cells assessed as accumulation at G2/M phase at 10 uM after 24 hrs by flow cytometry (reference value: 13.7 +/- 0.87%); format: functional
HeLa [11] = experiment: Induction of apoptosis in human HeLa cells at 1 uM incubated for 12 hrs using annexin V-FITC and propidiun iodide staining based flow cytometry (reference value: 2.6 +/- 0.14%); format: functional
How it was run: (§2)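 HeLa cells treated for 12 h, then stained with annexin V-FITC and propidium iodide; apoptosis measured by flow cytometry. Values are mean ± sd of triplicate samples.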

HeLa [12] = experiment: Induction of apoptosis in human HeLa cells at 10 uM incubated for 12 hrs using annexin V-FITC and propidiun iodide staining based flow cytometry (reference value: 2.6 +/- 0.14%); format: functional; how it was run: as §2
[13] = Antiproliferative activity against human HeLaS3 cells after 72 hrs; format: functional, cell-based; conditions: HeLa S3, 72 h
How it was run: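 HeLa cells were exposed to a range of compound concentrations for 72 h, and viability was then read by MTT assay. IC50 values are growth inhibition, reported as mean ± sd of triplicate samples.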

HeLa [14] = experiment: Cell cycle arrest in human HeLa cells assessed as accumulation at G1 phase at 0.1 uM after 24 hrs by flow cytometry (reference value: 56.4 +/- 0.39%); format: functional
HeLa [15] = experiment: Cell cycle arrest in human HeLa cells assessed as accumulation at S phase at 0.1 uM after 24 hrs by flow cytometry (reference value: 30 +/- 0.46%); format: functional
HeLa [16] = experiment: Cell cycle arrest in human HeLa cells assessed as accumulation at G2/M phase at 0.1 uM after 24 hrs by flow cytometry (reference value: 13.7 +/- 0.87%); format: functional
HeLa [17] = experiment: Induction of apoptosis in human HeLa cells at 0.1 uM incubated for 12 hrs using annexin V-FITC and propidiun iodide staining based flow cytometry (reference value: 2.6 +/- 0.14%); format: functional; how it was run: as §2

IC50 [1] [µM]	IC50 [2] [µM]	IC50 [3] [µM]	IC50 (HeLa [4]) [µM]	Compound	further results
4.12	> 10	> 10	> 10	CC(C)C[C@H](NC(=O)CCC[C@H](NC(=O)OC(C)(C)C)C(=O)NCc1ccc2ccccc2c1)B(O)O	–
0.28	8.54	> 10	0.35	CC(C)C[C@H](NC(=O)CC[C@H](NC(=O)CNC(=O)OC(C)(C)C)C(=O)NCc1ccc2ccccc2c1)B(O)O	Activity (HeLa [5]): 57.7%; Activity (HeLa [6]): 16.4%; Activity (HeLa [7]): 26%; Activity (HeLa [8]): 23%; Activity (HeLa [9]): 14.4%; Activity (HeLa [10]): 62.6%; Activity (HeLa [11]): 12.9%; Activity (HeLa [12]): 15.2%
0.54	> 10	> 10	5.11	CC(C)C[C@H](NC(=O)CC[C@H](NC(=O)CNC(=O)OC(C)(C)C)C(=O)NCc1ccccc1)B(O)O	Activity (HeLa [5]): 56.2%; Activity (HeLa [6]): 30.7%; Activity (HeLa [7]): 13.1%; Activity (HeLa [8]): 43.2%; Activity (HeLa [9]): 30.7%; Activity (HeLa [10]): 26%; Activity (HeLa [11]): 7.6%; Activity (HeLa [12]): 11.7%
–	–	–	–	CC[C@H](C)[C@@H]1C(=O)O[C@H]1C(=O)N[C@H]1C[C@H]1C[C@H](NC(=O)[C@H](C)N)C(=O)O [BELACTOSIN A]	IC50 [13]: 51 µM
> 10	> 10	> 10	> 10	CC(C)C[C@H](NC(=O)CC[C@H](NC(=O)OC(C)(C)C)C(=O)NCc1ccc2ccccc2c1)B(O)O	–
0.07	7.23	> 10	–	CC(C)C[C@@H](C=O)NC(=O)[C@H](CC(C)C)NC(=O)[C@H](CC(C)C)NC(=O)OCc1ccccc1 [MG-132] (Cbz-Leu-Leu-Leu-aldehyde)	–
2.74	> 10	> 10	> 10	CC(C)C[C@H](NC(=O)CCC[C@H](NC(=O)CNC(=O)OC(C)(C)C)C(=O)NCc1ccc2ccccc2c1)B(O)O	–
4.51	> 10	> 10	> 10	CC(C)C[C@H](NC(=O)C[C@H](NC(=O)OC(C)(C)C)C(=O)NCc1ccc2ccccc2c1)B(O)O	–
–	–	–	–	CC[C@H](C)[C@@H]1C(=O)O[C@H]1C(=O)NCCC[C@H](NC(=O)[C@H](C)N)C(=O)O [BELACTOSIN C]	IC50 [13]: 200 µM
0.02	0.68	> 10	0.02	CC(C)C[C@H](NC(=O)[C@H](Cc1ccccc1)NC(=O)c1cnccn1)B(O)O [BORTEZOMIB]	Activity (HeLa [14]): 14.6%; Activity (HeLa [15]): 15.9%; Activity (HeLa [16]): 69.6%; Activity (HeLa [17]): 14.5%
4.28	> 10	> 10	> 10	CC(C)C[C@H](NC(=O)CCC[C@H](NC(=O)[C@H](C)NC(=O)OC(C)(C)C)C(=O)NCc1ccc2ccccc2c1)B(O)O	–
0.84	9.84	> 10	2.35	CC(C)C[C@H](NC(=O)CC[C@H](NC(=O)[C@H](C)NC(=O)OC(C)(C)C)C(=O)NCc1ccc2ccccc2c1)B(O)O	–
1.47	> 10	> 10	0.66	CC(C)C[C@H](NC(=O)CC[C@H](NC(=O)[C@H](Cc1ccccc1)NC(=O)OC(C)(C)C)C(=O)NCc1ccc2ccccc2c1)B(O)O	–
1.5	> 10	> 10	0.79	CC(C)C[C@H](NC(=O)CC[C@H](NC(=O)[C@H](CC(C)C)NC(=O)OC(C)(C)C)C(=O)NCc1ccc2ccccc2c1)B(O)O	–
